Experimental data gathered from unrelated publications.
Compare with care: the assays were run in different laboratories.
Target: Serine/threonine-protein kinase 16 (STK16, Homo sapiens, UniProt O75716)

| SMILES | assay | setting | remaining binding |
| --- | --- | --- | --- |
| COc1cnc(Nc2cccc(S(N)(=O)=O)c2)nc1N1CCN(c2ccccc2)CC1 | binding, competition with immobilised ligand | 1 µM | 57% |
| C=CC(=O)N1CCC(C(=O)NCC(=O)N2CCN(c3nc(-c4cnc(N)nc4C(F)F)nc(N4CCOCC4)n3)CC2)CC1 | binding, competition with immobilised ligand | 1 µM | 92% |
| Cc1cnc(Nc2ccc(C(=O)N3CCC(N4CCCC4)CC3)cc2)nc1-c1cc2ccccc2s1 | binding, competition with immobilised ligand | 1 µM | 3.4% |
| CN(CCCC(F)(F)F)c1nccc(-c2cnn3ncccc23)n1 | binding | 1 µM | 79% |
| COc1cccc(CNC(=O)c2nc3scc(COCc4ccc(C(=O)O)cc4)c3c(=O)[nH]2)c1 | cell-free assay, competition with immobilised ligand | 1 µM | 87.2% |
| COc1ncc2cc3ccccc3nc2c1C#N | cell-free assay, competition with immobilised ligand | 5 µM | 90% |
| c1cnn2ncc(-c3ccnc(N4CCC45COC5)n3)c2c1 | binding | 1 µM | 78% |
| CCc1ccccc1C(=O)Nc1n[nH]c2c(C)c(F)c(C3C(C#N)=C(C)N(C)C(C)=C3C#N)cc12 | cell-free assay, competition with immobilised ligand | 1 µM | 79% |
| COc1ccnn2ncc(-c3ccnc(N(C)C)n3)c12 | binding | 1 µM | 85% |
| COc1ccc2cc(OCC3(C(=O)O)CN(C(=O)c4ccc(F)cc4)C3)ccc2c1 | cell-free assay, competition with immobilised ligand | 1 µM | 88% |
| N[C@@H]1CCN(c2nccc(-c3cnn4ncccc34)n2)C1 | binding | 1 µM | 100% |
| FC(F)(F)Oc1cccc(-c2cnc3ccc(-c4ccncc4)nn23)c1 | binding, competition with immobilised ligand | 5 µM | 40% |
| C[C@@H](c1ccc(-n2cnc3c(N)ncnc32)cc1)N1CCc2nn(C)c(Cc3ccccc3)c2C1=O | binding, competition with immobilised ligand | 0.1 µM | 85% |
| O=C(NCCCN1CCOCC1)c1ccc(Nc2ncc(Cl)c(-c3ccc(Cl)s3)n2)cc1 | binding, competition with immobilised ligand | 1 µM | 1.1% |
| CNC(=O)[C@@H]1CC[C@@H](n2c(-c3ccc4cnccc4c3)nc3ccc(C(=O)NCc4cccc(C(N)=O)c4)cc32)C1 | binding, competition with immobilised ligand | 1 µM | 100% |
| CNC(=O)Nc1ccc2c(c1)CC[C@@]21OC(=O)N(CC(=O)N(Cc2ccc(F)cc2)[C@@H](C)C(F)(F)F)C1=O | cell-free assay, competition with immobilised ligand | 1 µM | 84% |
| O=C(Nc1c[nH]nc1C(=O)NC1CCNCC1)c1cc(F)cc(F)c1 | binding, competition with immobilised ligand | 1 µM | 100% |
| CCCOc1ccc([C@H]2[C@H](C(=O)O)[C@@H](c3ccc4c(c3)OCO4)CN2CC(=O)Nc2c(CC)cccc2CC)cc1 | cell-free assay, competition with immobilised ligand | 1 µM | 72% |
| O=C(c1ccc(Nc2ncc(Cl)c(-c3ccc(Cl)s3)n2)cc1)N1CCC(N2CCCC2)CC1 | binding, competition with immobilised ligand | 1 µM | 0.05% |
| Cc1cc(C)c(-n2ccn3nc(-c4cccnc4)cc23)cc1NC(=O)c1cc(C#N)cc(S(F)(F)(F)(F)F)c1 | cell-free assay, competition with immobilised ligand | 0.1 µM | 64.3% |
| CN(C)c1ncc(F)c(-c2cnn3ncccc23)n1 | binding | 1 µM | 87% |
